Common to all, as to format: functional
Test [1] deals with Pseudomonas aeruginosa. The test can be described thus: Antibacterial activity against Pseudomonas aeruginosa PAO1 after 18 hrs by microtiter dilution assay. The procedure, abridged:
(§1)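 Broth microdilution following CLSI guidelines. An overnight culture was adjusted to 0.5 McFarland in saline, then diluted 1:50 in Mueller-Hinton broth. This inoculum was added in equal volume to 2-fold serial dilutions of agent in MHB and incubated 18 h at 37 °C. MIC was the lowest concentration with no visible growth.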

Test [2] concerns Pseudomonas aeruginosa. The test can be described thus: Antibacterial activity against multidrug/extremely drug-resistant/colistin-resistant Pseudomonas aeruginosa isolate 101243 after 18 hrs by microtiter dilution assay. The conditions noted are these: isolate 101243, 18 h. The procedure, abridged: as §1
Test [3] concerns Pseudomonas aeruginosa. The test can be described thus: Antibacterial activity against multidrug/extremely drug-resistant/colistin-susceptible Pseudomonas aeruginosa isolate 100036 after 18 hrs by microtiter dilution assay. The conditions noted are these: isolate 100036, 18 h. Summed up: as §1
The subject of test [4] is Pseudomonas aeruginosa. The test can be described thus: Antibacterial activity against multidrug/extremely drug-resistant/colistin-susceptible Pseudomonas aeruginosa isolate P264-104354 after 18 hrs by microtiter dilution assay. To be noted: isolate P264-104354, 18 h. The procedure, abridged:
as §1

The test system of test [5] is Pseudomonas aeruginosa. The test can be described thus: Antibacterial activity against multidrug/extremely drug-resistant/colistin-susceptible Pseudomonas aeruginosa isolate P262-101856 after 18 hrs by microtiter dilution assay. To be noted: isolate P262-101856, 18 h. The procedure, abridged:
as §1

The subject of test [6] is Pseudomonas aeruginosa. The test can be described thus: Antibacterial activity against multidrug/extremely drug-resistant/colistin-resistant Pseudomonas aeruginosa isolate 91433 after 18 hrs by microtiter dilution assay. The conditions noted are these: isolate 91433, 18 h. Summed up:
as §1

Test [7] relates to Pseudomonas aeruginosa. The test can be described thus: Antibacterial activity against multidrug/extremely drug-resistant/colistin-susceptible Pseudomonas aeruginosa isolate 101885 after 18 hrs by microtiter dilution assay. The conditions noted are these: isolate 101885, 18 h. The procedure, abridged: as §1
Test [8] has as its system Pseudomonas aeruginosa. The test can be described thus: Antibacterial activity against multidrug/extremely drug-resistant/colistin-susceptible Pseudomonas aeruginosa isolate P259-96918 after 18 hrs by microtiter dilution assay. The conditions noted are these: isolate P259-96918, 18 h. Summed up: as §1
In test [9] the test system is Escherichia coli. The test can be described thus: Antibacterial activity against gentamicin-resistant Escherichia coli isolate CAN-ICU 61714 after 18 hrs by microtiter dilution assay. The conditions noted are these: isolate CAN-ICU 61714, 18 h. Summed up: as §1
For test [10], the system named is Escherichia coli. The test can be described thus: Antibacterial activity against amikacin-resistant Escherichia coli isolate CAN-ICU 63074 after 18 hrs by microtiter dilution assay. The conditions noted are these: isolate CAN-ICU 63074, 18 h. The procedure, abridged:
as §1

For test [11], the system named is Staphylococcus epidermidis. The test can be described thus: Antibacterial activity against methicillin-resistant Staphylococcus epidermidis isolate CAN-ICU 61589 after 18 hrs by microtiter dilution assay. To be noted: isolate CAN-ICU 61589, 18 h. The procedure, abridged: as §1

Converted amounts (≈) assume the structure as drawn.

Usually MIC stands for the lowest concentration found to suppress growth. Read a high MIC as a less susceptible organism. On to GENTAMICIN, for which 1 µg/mL was the least that counted as inhibitory in the test with Pseudomonas aeruginosa [1] (MIC).

Turning to `COc1c(N2C[C@@H]3CCCN[C@@H]3C2)c(F)cc2c(=O)c(C(=O)O)cn(C3CC3)c12` [MOXIFLOXACIN], the MIC worked out at 1 µg/mL (≈ 2.49 µM) against Pseudomonas aeruginosa [1] (PAO1, 18 h); 4 µg/mL (≈ 9.96 µM) against Pseudomonas aeruginosa [2]; 128 µg/mL (≈ 319 µM) with Pseudomonas aeruginosa [3]; 128 µg/mL (≈ 319 µM) in the test on Pseudomonas aeruginosa [4]; 128 µg/mL (≈ 319 µM) in the test on Pseudomonas aeruginosa [5]; 8 µg/mL (≈ 19.9 µM) with Pseudomonas aeruginosa [6]. The MIC amounted to 64 µg/mL (≈ 159 µM) in the test on Pseudomonas aeruginosa [7] and 512 µg/mL (≈ 1280 µM) against Pseudomonas aeruginosa [8].

For the compound `NC[C@H]1O[C@H](O[C@H]2[C@H](O)[C@@H](O[C@H]3O[C@H](CO)[C@@H](O)[C@H](N)[C@H]3O)[C@H](N)C[C@@H]2N)[C@H](O)[C@@H](O)[C@@H]1O` [KANAMYCIN], the minimum inhibitory concentration (MIC) in the test on Pseudomonas aeruginosa [1] (PAO1, 18 h) worked out at 64 µg/mL (≈ 132 µM).

On to `O=C(O)c1cn(C2CC2)c2cc(N3CCNCC3)c(F)cc2c1=O` [CIPROFLOXACIN], for which the minimal inhibitory concentration (MIC) in the test on Pseudomonas aeruginosa [3] amounted to 64 µg/mL (≈ 193 µM); against Pseudomonas aeruginosa [4], 32 µg/mL (≈ 96.6 µM); in the test with Pseudomonas aeruginosa [5], 32 µg/mL (≈ 96.6 µM); against Pseudomonas aeruginosa [7] it was 32 µg/mL (≈ 96.6 µM); in the test with Pseudomonas aeruginosa [8], 128 µg/mL (≈ 386 µM).

With `Cc1nnc(SCC2=C(C(=O)O)N3C(=O)[C@@H](NC(=O)Cn4cnnn4)[C@H]3SC2)s1` [CEFAZOLIN], the MIC in the test on Escherichia coli [9] is 32 µg/mL (≈ 70.4 µM); against Escherichia coli [10], 32 µg/mL (≈ 70.4 µM); in test [11] it was over 32 µg/mL.

For the compound `COc1cc(Cc2cnc(N)nc2N)cc(OC)c1OC` [TRIMETHOPRIM], the minimal inhibitory concentration (MIC) was 256 µg/mL (≈ 882 µM) in the test on Pseudomonas aeruginosa [1] (PAO1, 18 h); 1020 µg/mL (≈ 3530 µM) against Pseudomonas aeruginosa [2]; 256 µg/mL (≈ 882 µM) in the test on Pseudomonas aeruginosa [3]; 256 µg/mL (≈ 882 µM) in the test on Pseudomonas aeruginosa [4]; over 1020 µg/mL in the test on Pseudomonas aeruginosa [5]; 512 µg/mL (≈ 1760 µM) against Pseudomonas aeruginosa [6]. In addition, the MIC against Pseudomonas aeruginosa [7] is over 512 µg/mL; against Pseudomonas aeruginosa [8] it was 512 µg/mL (≈ 1760 µM).

In the case of `CC(C)(O/N=C(\C(=O)N[C@@H]1C(=O)N2C(C(=O)[O-])=C(C[n+]3ccccc3)CS[C@H]12)c1csc(N)n1)C(=O)O` [CEFTAZIDIME], the minimal inhibitory concentration (MIC) in the test on Pseudomonas aeruginosa [1] (PAO1, 18 h) is 2 µg/mL (≈ 3.66 µM); in the test with Pseudomonas aeruginosa [2], 64 µg/mL (≈ 117 µM); against Pseudomonas aeruginosa [3], 8 µg/mL (≈ 14.6 µM); in the test with Pseudomonas aeruginosa [4] it was 64 µg/mL (≈ 117 µM); with Pseudomonas aeruginosa [5], 16 µg/mL (≈ 29.3 µM); in the test with Pseudomonas aeruginosa [6] it was 256 µg/mL (≈ 468 µM). Besides, the figures for the minimum inhibitory concentration (MIC) (against Pseudomonas aeruginosa [7]; in the test on Pseudomonas aeruginosa [8]; in [11]) were 8 µg/mL (≈ 14.6 µM), 512 µg/mL (≈ 937 µM) and over 32 µg/mL, respectively.

The compound `CO[C@@H]1[C@@H](OC(N)=O)[C@@H](O)[C@H](Oc2ccc3c(O)c(NC(=O)c4ccc(O)c(CC=C(C)C)c4)c(=O)oc3c2C)OC1(C)C` [NOVOBIOCIN] gave an MIC in the test with Pseudomonas aeruginosa [1] (PAO1, 18 h) of 1020 µg/mL (≈ 1670 µM).
